One test has as its system MOLM-13. The test is described as follows: Induction of cell death in human MOLM13 cells harboring wild type p53/FLT3-ITD mutant assessed as combination index at 1 to 4 uM after 24 hrs in presence of SAHA by annexin V-FITC/PI staining based flow cytometry. The class given is functional. The procedure, abridged:
(§1)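 Cells given SAHA and PL alone or together at 1:1 ratio for 24 h, then Annexin V-FITC/PI staining and flow cytometry. Combination index computed from the % Annexin V+ data; CI < 1 synergistic, = 1 additive, > 1 antagonistic. Triplicates, three independent experiments.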
In general terms: A flow cytometer gives signals particle by particle.

Test [1] relates to U-937. In words: Induction of cell death in p53 null human U937 cells assessed as combination index at 2 to 4 uM after 24 hrs in presence of SAHA by annexin V-FITC/PI staining based flow cytometry. The format is functional. The procedure, abridged: as §1
The test system of a further test is HL-60. In words: Antiproliferative activity against human HL60 cells after 72 hrs in presence of SAHA by MTT assay. The class given is functional, cell-based. Conditions: HL-60, 72 h. An outline of the steps:
(§2)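 AML cell lines grown in RPMI 1640 with 10% FBS (20% for MOLM-13), 2 mM L-glutamine and penicillin/streptomycin at 37 °C, 5% CO2. Ara-C-resistant HL-60 and CMK sublines came from stepwise cytarabine selection and were kept in 600 nM or 300 nM cytarabine respectively. Cells were treated 72 h. MTT 0.05 mg/mL, 3 h at 37 °C, DMSO solubilization, absorbance at 570 nm. IC50 given ± SEM.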
In general terms: Tetrazolium assays rely on reduction of a dye to a coloured formazan, in cell work by metabolically active cells.

Test [2] has as its system U-937. The test is described as follows: Induction of apoptosis in p53 null human U937 cells assessed as PARP-1 cleavage at 2 uM after 24 hrs in presence of SAHA by Western blot analysis. The format is functional, cell-based. An outline of the steps:
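U937 cells exposed for 24 h. Lysates with protease/phosphatase inhibitors were separated by SDS-PAGE, transferred to PVDF and probed for PARP and cleaved caspase-3, with β-actin as loading control.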
Background: Immunoblotting shows a protein as a band on a membrane.

The subject of test [3] is U-937. The test is described as follows: Effect on SAHA-induced apoptosis in p53 null human U937 cells assessed as decrease in XIAP expression level by measuring ratio of XIAP to beta-actin level at 2 uM after 24 hrs by Western blot analysis relative to control. The class given is functional. The procedure, abridged:
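U937 cells treated 24 h, alone or PL+SAHA. Whole-cell lysates (protease/phosphatase inhibitors) immunoblotted for γH2AX, CHK1, RAD51, Bim and XIAP. Band densitometry normalised to β-actin, then expressed as fold change relative to the untreated control.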

Test [4] has as its system CMK. The test is described as follows: Antiproliferative activity against human CMK cells after 72 hrs in presence of SAHA by MTT assay. The class given is functional, cell-based. An outline of the steps: as §2
Test [5] has as its system U-937. In words: Induction of DNA damage in p53 null human U937 cells at 2 uM after 20 hrs in presence of SAHA by SYBR gold staining based alkaline comet assay. The class given is functional, cell-based. The procedure, abridged:
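U937 cells treated 20 h with SAHA and PL alone or combined (16 h for hybrids). Alkaline single-cell gel electrophoresis, SYBR Gold staining, microscopy. Median % DNA in tail from 4 replicate gels ± s.e.m.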

The subject of test [6] is CMK. In words: Antiproliferative activity against Ara-C resistant human CMK cells after 72 hrs in presence of SAHA by MTT assay. The format is functional, cell-based. The procedure, abridged: as §2
In the next test the test system is OCI-AML-3. The test is described as follows: Antiproliferative activity against human OCI-AML3 cells after 72 hrs in presence of SAHA by MTT assay. The class given is functional, cell-based. Conditions: OCI-AML-3, 72 h. An outline of the steps: as §2
Test [7] concerns the target T1, Protein deacetylase HDAC6 (Homo sapiens) (UniProt Q9UBN7).
T1 sequence (whole entry): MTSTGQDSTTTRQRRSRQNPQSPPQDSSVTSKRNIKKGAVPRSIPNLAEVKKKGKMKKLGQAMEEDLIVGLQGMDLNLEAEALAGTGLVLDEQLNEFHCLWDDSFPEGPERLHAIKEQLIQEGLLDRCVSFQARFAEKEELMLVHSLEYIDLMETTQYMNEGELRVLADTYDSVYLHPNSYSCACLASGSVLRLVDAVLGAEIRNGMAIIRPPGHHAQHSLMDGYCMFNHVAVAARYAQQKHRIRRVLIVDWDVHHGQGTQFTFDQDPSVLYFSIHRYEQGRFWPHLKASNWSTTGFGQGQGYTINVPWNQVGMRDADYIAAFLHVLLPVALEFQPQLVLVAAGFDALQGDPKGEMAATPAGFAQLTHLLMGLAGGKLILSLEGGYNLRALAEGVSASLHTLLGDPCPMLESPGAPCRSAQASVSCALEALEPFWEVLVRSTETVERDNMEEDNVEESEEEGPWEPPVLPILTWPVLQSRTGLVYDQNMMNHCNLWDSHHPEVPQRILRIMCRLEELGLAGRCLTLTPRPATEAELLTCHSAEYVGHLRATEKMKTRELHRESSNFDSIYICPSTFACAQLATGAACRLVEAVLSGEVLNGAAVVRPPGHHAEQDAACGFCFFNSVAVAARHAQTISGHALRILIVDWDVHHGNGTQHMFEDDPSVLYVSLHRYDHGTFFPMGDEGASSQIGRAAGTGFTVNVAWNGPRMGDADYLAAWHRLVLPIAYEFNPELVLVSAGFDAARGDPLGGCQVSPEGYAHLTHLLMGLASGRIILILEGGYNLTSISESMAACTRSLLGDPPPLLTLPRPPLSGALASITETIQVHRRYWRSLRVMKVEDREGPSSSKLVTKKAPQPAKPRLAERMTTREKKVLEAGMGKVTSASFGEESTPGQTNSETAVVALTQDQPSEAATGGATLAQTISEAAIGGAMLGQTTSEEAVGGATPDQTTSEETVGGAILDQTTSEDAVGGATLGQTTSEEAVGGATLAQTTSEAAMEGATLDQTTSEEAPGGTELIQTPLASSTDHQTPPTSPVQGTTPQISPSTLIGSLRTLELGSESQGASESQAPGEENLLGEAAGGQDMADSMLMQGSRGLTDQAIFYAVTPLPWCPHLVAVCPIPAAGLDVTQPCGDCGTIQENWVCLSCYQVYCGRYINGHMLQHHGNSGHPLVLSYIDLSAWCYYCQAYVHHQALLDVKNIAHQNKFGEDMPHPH
In words: Effect on SAHA-induced HDAC6 inhibition in p53 null human U937 cells assessed as hyper acetylation of alpha tubulin at 1 uM after 4 hrs by Western blot analysis. The class given is cell-based. An outline of the steps:
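U937 cells treated at 1 μM for 4 h. Whole-cell lysates run on SDS-PAGE, transferred to PVDF and immunoblotted for acetyl-histone H4, histone H4, acetyl-α-tubulin and β-actin.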

In test [8] the test system is U-937. The test is described as follows: Induction of apoptosis in p53 null human U937 cells at 4 uM after 24 hrs in presence of SAHA by annexin V-FITC/PI staining based flow cytometry. The class given is functional.
A short description of test [9]: Antiproliferative activity against human CMY cells after 72 hrs in presence of SAHA by MTT assay. The class given is functional, cell-based. The procedure, abridged: as §2
In test [10] the test system is U-937. In words: Cytotoxicity against p53 null human U937 cells assessed as decrease in cell viability at 0.5 to 5 uM after 24 hrs by MTT assay. The class given is functional, cell-based. The procedure, abridged:
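MCF-10A (DMEM/F12, 5% horse serum, hydrocortisone, cholera toxin, insulin, EGF) and U937 (RPMI 1640, 10% FBS) were exposed to 0.5–5 μM, alone or PL+SAHA 1:1, for 24 h. MTT 0.05 mg/mL, 3 h at 37 °C, DMSO solubilization, A570. Viability given as mean ± SD of four to six independent experiments. DMSO <0.1% vehicle control.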

These results are taken from ChEMBL document CHEMBL4000155, “Synthesis and Antileukemic Activities of Piperlongumine and HDAC Inhibitor Hybrids against Acute Myeloid Leukemia Cells” (J Med Chem, 2016).

Calls of active or inactive are those of the source. The calls are words filed in the database; no cut-off is given here. Bounds are passed on as bounds.

As usually defined, the IC50 is the concentration at which inhibition is half-maximal. Regarding `COc1cc(/C=C/C(=O)N2CCC=CC2=O)cc(OC)c1OC` [PIPLARTINE], the figures for the CI entry with MOLM-13 and with U-937 [1] were “<=1.1” and below 0.9, respectively. The IC50 was 0.529 µM in the test with HL-60; 0.613 µM in the test with CMK [4]; 0.422 µM with CMK [6]; 1.11 µM in the test with OCI-AML-3; 0.442 µM in test [9]. The result in the test on U-937 [2] and in the test on U-937 [5] was Active. The Ratio with U-937 [3] was determined as 0.6. Moreover, the result in test [7] was inactive. Besides, the Activity in the test on U-937 [8] is reported as 81.1%.
On to `COc1cc(/C=C/C(=O)N2CCC=CC2=O)cc(OC)c1OCCCCCCC(=O)NO`, for which the result with U-937 [10] was Active.
